Reference: the RNAGym collection of RNA variant scans (doi:10.1126/science.aae0568)
Fewer inactive variants are shown than the library holds.

B1: tRNA (parent)
chain: GUUCCGUUGGCGUAAUGGUAACGCGUCUCCCUCCUAAGGAGAAGACUGCGGGUUCGAGUCCCGUACGGAACG

Variants of: B1
Test: yeast fitness relative to wild type (ratio to wild type); higher = fitter; tRNA-Arg(CCU), competitive growth, 37 C, YPD
In short: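 For this measurement, the tRNA-Arg(CCU) gene was varied by chemical synthesis at a 3% per-site mutation rate across 69 sites, and each variant was placed at the native genomic locus in Saccharomyces cerevisiae. The pooled strains went through a 24-hour competition in YPD at 37°C in six parallel replicates, with amplicons from start and end populations read by 100-nucleotide paired-end sequencing. Darwinian fitness relative to wild type followed from the change in each genotype's frequency. Genotypes needed ≥ 100 starting reads, and estimates < 0.5 were set to 0.5.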

| Variant | yeast fitness |
| --- | --- |
| GUUCCGUUGGCGUAACGCUAACGCGUCUCCCUCCUAAGGAGGAGACUGCGGGUUCGAGUCCCGUACGGAACG | ≤ 0.5 |
| GUUCCGUUGGCGUAACGGAAACGCGUCUCCCUCCUAAGGAGAAGACAGCGGGUUCGAGUCACGUACGGAACG | 0.792 |
| GUUCCGUUGGCGUAACGGUAACGCGUCUCCCUCCUAAGGAGAAGACUCCGGGUUCGAGUCCCGUACGGAACG | 0.894 |
| GUUCCGUUGGCGUAAGGGUCACGCGUCUCCCUCCUAAGGAAAAGACUGCGGGUUUGAGUCCCGUACGGAACG | ≤ 0.5 |
| GUUCCGUUGGCGUAAGGGUAACGCGUCUCCCUCCUAAGGGGAAGACUGCGGGUUCGAGUCCCGUACGGAACG | 0.935 |
| GUUCCGUUGGCGUAACGGUAACGCGACUCCCUCCUAAGGAGAUGACUGCGGGUUCGAGUCCUGUACGGAACG | ≤ 0.5 |
| GUUCCGUUGGCGUAACGGUAACGCGUCUCCCUCCUAAGGAGAAGACUGCGGGUUGGAGUCCCGUACGGAACG | 0.669 |
| GUUCCGUUGGCGUAACGGUAACGCGUCUCCCUCCUAAGGAGAAGACUGCGGAUUCCAGUCCCGUACGGAACG | ≤ 0.5 |
| GUUCCGUUGGCGUAACGAUAACGGGUCUCCCUCCUAAGGAGAAGUCUGCGGGUUCGAGUCCAGUACGGAACG | ≤ 0.5 |
| GUUCCGUUGGCGUAACGGUAACGCGCCUCCCUCCUAAGGAGAAGACUGCGGGUUCGAAUCCCGUACGGAACG | 1.11 |
| GUUCCGUUGGCGUAACGGUAACGCGACUCCCUCCUAACGAGAAGACAGAGGGUUCGAGUCCCGUACGGAACG | ≤ 0.5 |
| GUUCCGUUGGCGUAACGGUAACGCCUCUCCCUCUUAAGGAGAAGACUGCGGGUUCGAGUCCCGGACGGAACG | 0.585 |
| GUUCCGUUGGCGUAACGGUAACGCGUCCCCCUCCUACGGAGAAGACUGCGGGUUCAAGCCCCGUACGGAACG | ≤ 0.5 |
| GUUCCGUUGGCGUAACGGUAACGCGUCUCCCUCCUAAGGAGAAGACUGCGAGUUCGAGUCCCGUUCGGAACG | 0.572 |
| GUUCCGUUGGCGUAACGGAAACGCGUCUUCCUCCUAAGGAGAAGACUGCGGGUUCGAGUCCCGUACGGAACG | 0.615 |
| GUUCCGUUGGCGUAACGGUAACGCGUCUCCCUCCUAAGGAGAAGACUGCGGGUUCGAGUCCCGUACGCAACG | 0.834 |
| GUUCCGUUGGCGUAACGGUAACGCGUCUCCCUCCUAAGGAGAAGACUGCGGGUUCGAGUCCCGUACGAAACG | 0.767 |
| GUUCCGUUGGCGUAACGCUAACGUGUCUCCCUCCUAAGGUGAAGACUGCGGGUUUGAGACCCGUACGGAACG | ≤ 0.5 |
| GUUCCGUUGGCGUAACGAUAACGGGUCUCCCUCCUAAGGAGAAGUCUGCGGGUUCGAGGCCCGUACGCAACG | 0.537 |

| Variant | yeast fitness |
| --- | --- |
| GUUCCGUUGGCGUAACGGUAACGCGACUCCCUCCUAAGGAGAAGACUGCGGGUUCGAGUCCCGUACGGAACG | 0.973 |
| GUUCCGUUGGCGUAACGGUAACGCGCCUCCCUCCUAAGGAGAAGACUGCGGGUUCGAGUCCCGUACGGAACG | 0.884 |
| GUUCCGUUGGCGUAAGGGUUACGCGUCUCCCUCCUAAAGAGAAGACUGCGGGUUCGAGUCCCGUACAGUACG | ≤ 0.5 |
| GUUCCGUUGGCGUAACGGUAACGCGUCUCCCUCCUAAGGAGAAGACUGCGGGUUCGAGUCUCGUACGGAACG | 0.93 |
| GUUCCGUUGGCGUAACGGUAACGCGUCUCCCUCCUAAGGAGAAGACUGCAGGUUCGAGUCCCGUACGGAACG | 0.799 |
| GUUCCGUUGGCGUAACGGUAACGCGUCUCCCCCCUAAGCAGAAGACUGCGGGUUCGAGUCCCGUACGGAACG | ≤ 0.5 |
| GUUCCGUUGGCGUAACGGUAACGCGUCUCCCUCCUAAGGAGAAGACUGCGGGUACGAGUCCCGUAUGGAACG | ≤ 0.5 |
| GUUCCGUUGGCGUAACGGUAACGCGACUCCCUCCUAAGGAGAAGACUGCGGGUUCGAGUCCCGUACCGAACG | 0.657 |
| GUUCCGUUGGCGUAACGGUAACGCGUCUCCCUCCUAAGGAGAAGACUGCGGGUUCGAGUGCCGUGCGGAACG | ≤ 0.5 |
| GUUCCGUUGGCGUAACGGUAACGCCUCUCCCUCUUAAGGAGAAGACUGCGGGUUCGAGUCCCGUACGGAACG | 0.544 |
| GUUCCGUUGGCGUAAGGGUAACGCGUCUCCCUCCUUAGGAGAAGACUGCGGGUUCGAGUCCCGUACGGAACG | 0.589 |
| GUUCCGUUGGCGUAACGGUAACGCGUCUCCCUCCUAAGGAGAAGACUGCGGGAUCGAGUCCCGUACGGAACG | 0.611 |
| GUUCCGUUGGCGUAACGGUAACGCAUCCCCCUCCUAAGGAGAAGACUGCGGCUUCGAGUCCCGUACGGAACG | ≤ 0.5 |
| GUUCCGUUGGCGUAACGGUAACGCGUCUCCCUCCUAAGGAGAAGACUGCGAGUUCGAGUCCCGUUCGGAGCG | ≤ 0.5 |
| GUUCCGUUGGCGUAACGGUAACGCGUCUCCCUCCUAAGGAGAAGACUGCGGGUUCGAGUACUGUACGGAACG | 0.55 |
| GUUCCGUUGGCGUAACGGUAACGCGUCUCCCUCCUAAGGAGAAGACUGCGGGUUCGAGCCCCGUACAGAACG | ≤ 0.5 |
| GUUCCGUUGGCGUAACGGUAACGCGUCUCCCUCCUAAGGAGAAAACUGCGGGUUCGAGUCCCGUACGGAACG | 1.06 |
| GUUCCGUUGGCGUAACGGUAACGCGUCUCCCUCCUAAGGAGAAGACUGCGGGUUCGAGUCCCAUACGGAACG | 0.884 |
| GUUCCGUUGGCGUAACGGUAACGCGUCUCCCGCGUAAGGAGAAGACUGCGGGAUCGAGUCCCCUACGGAACG | ≤ 0.5 |
